The species entered for one assay is Bos taurus. Kind of assay: Competitive inhibition against [3H]dopamine uptake in bovine striatal tissue. The format is functional, Striatum. In a few lines: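 Striatal P2 synaptosomes prepared in ice-cold 0.3 M sucrose with […], pH 7.4 (3000g for 10 min, then supernatant at 17000g for 20 min). [3H]dopamine (30 Ci/mmol) uptake read by filtration at 37 °C; nonspecific uptake measured at 4 °C. Run in triplicate; mean of three experiments; IC50 from log-logit transformation.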

The target in assay [1] is Sodium-dependent dopamine transporter (Bos taurus, UniProt P27922). The assay is described as follows: Competitive inhibition against [3H]cocaine binding to cocaine receptor in bovine striatal tissue. The assay is classed as tissue-based, Striatum. In a few lines:
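Bovine striatum (caudate, putamen, globus pallidus, nucleus accumbens) homogenised in ice-cold 10 mM Na2HPO4 with 0.32 M sucrose, pH 7.4. Pelleted twice at 17000g for 20 min and resuspended to about 3.0 mg/mL protein (Lowry). [3H]cocaine (29.7 Ci/mmol) binding measured by filtration. Triplicates; mean of three experiments; IC50 by log-logit transformation.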

Each structure is given as a SMILES string.

In ChEMBL document CHEMBL1124852, “Synthesis of 3-arylecgonine analogues as inhibitors of cocaine binding and dopamine uptake” (J Med Chem, 1990) one finds IC50 data, which are given here for four compounds.

Chain of Sodium-dependent dopamine transporter (P27922 whole entry): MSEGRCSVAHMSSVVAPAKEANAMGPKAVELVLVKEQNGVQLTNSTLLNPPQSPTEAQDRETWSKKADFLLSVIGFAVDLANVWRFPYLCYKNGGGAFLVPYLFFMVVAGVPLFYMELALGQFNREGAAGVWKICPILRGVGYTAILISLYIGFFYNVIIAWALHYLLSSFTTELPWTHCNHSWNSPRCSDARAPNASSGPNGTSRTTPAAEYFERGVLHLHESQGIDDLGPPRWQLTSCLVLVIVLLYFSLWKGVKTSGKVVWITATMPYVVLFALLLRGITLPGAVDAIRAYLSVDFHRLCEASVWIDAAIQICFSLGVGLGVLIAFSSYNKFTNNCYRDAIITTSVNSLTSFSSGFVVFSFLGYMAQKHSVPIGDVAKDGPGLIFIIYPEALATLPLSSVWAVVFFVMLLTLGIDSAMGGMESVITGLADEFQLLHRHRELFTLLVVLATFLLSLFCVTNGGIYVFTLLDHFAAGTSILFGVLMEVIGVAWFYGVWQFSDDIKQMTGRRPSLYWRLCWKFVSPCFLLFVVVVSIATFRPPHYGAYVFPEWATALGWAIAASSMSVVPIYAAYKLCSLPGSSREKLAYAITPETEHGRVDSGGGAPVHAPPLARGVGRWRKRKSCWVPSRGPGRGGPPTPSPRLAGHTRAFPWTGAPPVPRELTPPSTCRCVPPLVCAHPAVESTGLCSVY

For orientation: IC50 means the concentration that inhibits the measured activity by half. Read a high IC50 as weaker potency in that assay. As for `COC(=O)C1C(c2ccc(N)cc2)CC2CCC1N2C` (stereo not drawn), the IC50 worked out at 557 nM in the assay listed under Bos taurus (Bos taurus, Striatum) and 192 nM in assay [1].
For the compound `COC(=O)[C@@H]1C2CC[C@H](C[C@@H]1c1ccccc1)N2C` (mixture of isomers; form 1), the half-maximal inhibitory concentration (IC50) was determined as 133 nM in the assay listed under Bos taurus and 22 nM in assay [1].
Consider `COC(=O)[C@@H]1C2CC[C@H](C[C@@H]1c1ccccc1)N2C` (mixture of isomers; form 2), for which the IC50 came to 2100 nM in the assay listed under Bos taurus and 1200 nM in assay [1].
On to `COC(=O)C1C(c2ccc([N+](=O)[O-])cc2[N+](=O)[O-])CC2CCC1N2C` (racemic), for which the 50% inhibitory concentration (IC50) was found to be 30000 nM in the assay filed under Bos taurus (Bos taurus, Striatum) and 11000 nM in assay [1].
